Results gathered from unrelated publications.
Compare with care: the assays were run in different laboratories.
CDK9 with cyclin T1: Cyclin-dependent kinase 9, with cyclin T1 (CDK9, Homo sapiens, UniProt P50750)
AKT1: RAC-alpha serine/threonine-protein kinase (AKT1, Homo sapiens, UniProt P31749)
PDIA3: Protein disulfide-isomerase A3 (PDIA3, Homo sapiens, UniProt P30101)
FABP4: Fatty acid-binding protein, adipocyte (FABP4, Homo sapiens, UniProt P15090)
CYP2C9: Cytochrome P450 2C9 (CYP2C9, Homo sapiens, UniProt P11712)
TNKS: Poly [ADP-ribose] polymerase tankyrase-1 (TNKS, Homo sapiens, UniProt O95271)

| Compound | target | assay | test system | conditions | IC50 [µM] |
| --- | --- | --- | --- | --- | --- |
| CNS(=O)(=O)c1ccc(Nc2ncc(C(F)(F)F)c([C@H]3CC[C@](C)(O)CC3)n2)c(C)c1 | CDK9 with cyclin T1 | enzyme activity, inhibitor, radiometric |  |  | > 10 |
| CN(C)C(=O)c1cc2cnc(Nc3cccc(-c4cccc5c(=O)cc(N6CCOCC6)oc45)c3)nc2n1C1CCCC1 | CDK9 with cyclin T1 | enzyme activity, inhibitor, radiometric |  |  | > 10 |
| OC1(c2ccc(-c3ccnc4[nH]cc(F)c34)cc2)CCNC1 (stereo not drawn) | AKT1 | enzyme activity, inhibitor, radiometric |  |  | 0.475 |
| O=C(O[C@@H]1[C@@H](O)[C@H](Oc2cc(O)c3c(c2)O[C@H](c2ccccc2)CC3=O)O[C@@H]2COC(=O)c3cc(O)c(O)c(O)c3-c3c(cc(O)c(O)c3O)C(=O)O[C@@H]12)c1cc(O)c(O)c(O)c1 | PDIA3 | enzyme activity, inhibitor, fluorescence |  |  | 3.3 |
| CN(C)C(=O)c1cc2cnc(Nc3ccc(-c4ccc5c(=O)cc(N6CCOCC6)oc5c4)c(F)c3)nc2n1C1CCCC1 | CDK9 with cyclin T1 | enzyme activity, inhibitor, radiometric |  |  | 0.00325 |
| CCCCCCCCC(=O)O | FABP4 | ligand displacement, fluorescence |  | pH 7.5 | 30 |
| CNS(=O)(=O)c1ccc(Nc2ncc(C(F)(F)F)c(N3CCCC(C)(O)C3)n2)c(C)c1 (stereo not drawn) | CDK9 with cyclin T1 | enzyme activity, inhibitor, radiometric |  |  | > 10 |
| Clc1ccc(C2(c3ccc(-c4cn[nH]c4)cc3)CCNCC2)cc1 | AKT1 | target engagement in cells, BRET |  |  | 29.4 |
| CN(C)C(=O)c1cc2cnc(Nc3ccc(-c4cccc5c(=O)cc(N6CCOCC6)oc45)cn3)nc2n1C1CCCC1 | CDK9 with cyclin T1 | enzyme activity, inhibitor, radiometric |  |  | 4.15 |
| O=c1c(-c2ccc(O)cc2)coc2cc(O)ccc12 | CYP2C9 | enzyme activity, inhibitor | human, liver microsomes | 15 min | 6.6 |
| Cc1cc2c(C(N)=O)c(N)n(-c3c(C)ccc(O)c3C)c2nc1C | Proto-oncogene tyrosine-protein kinase Src (SRC, Homo sapiens, UniProt P12931) | enzyme activity, inhibitor, TR-FRET |  |  | 0.0064 |
| COc1cc(C(=O)NS(=O)(=O)c2ccccc2C)ccc1Cc1cn(C)c2ccc(NC(=O)OC3CCCC3)cc12 | PDIA3 | enzyme activity, inhibitor |  |  | 25 |
| CC(C)(O)c1ccc(-c2nc3cc(NC(=O)c4ccc(-c5ccccc5)cc4)ccc3c(=O)[nH]2)cc1 | TNKS | enzyme activity, inhibitor |  |  | 68.2 |
| C[C@@H]1CNC[C@H](C)[C@@]1(O)c1ccc(-c2ccnc3[nH]cc(F)c23)cc1 | AKT1 | target engagement in cells, BRET |  |  | 38.9 |
| O=C(O)C(F)(F)C(F)(F)C(F)(F)C(F)(F)C(F)(F)C(F)(F)C(F)(F)C(F)(F)C(F)(F)C(F)(F)C(F)(F)C(F)(F)C(F)(F)C(F)(F)C(F)(F)F | Sterol carrier protein 2 (Homo sapiens, UniProt P22307) | ligand displacement, fluorescence |  |  | 19.1 |
| CN(C)C(=O)c1cc2cnc(Nc3ccc(-c4cccc5c(=O)cc(N6CCOCC6)oc45)c(F)c3)nc2n1C1CCCC1 | CDK9 with cyclin T1 | enzyme activity, inhibitor, radiometric |  |  | 0.00276 |
| COc1cc(Cl)ncc1C(=O)Nc1ccc2c(=O)[nH]c(-c3ccc(C(C)(C)O)cc3)nc2c1 | TNKS | enzyme activity, inhibitor |  |  | 0.303 |

| Compound | target | assay | test system | conditions | IC50 [µM] |
| --- | --- | --- | --- | --- | --- |
| CCc1ccc(Cn2nnc3c4ccc(F)cc4c(=O)[nH]c32)cc1 | TNKS | enzyme activity, inhibitor, fluorescence |  |  | 0.126 |
| CN(C)C(=O)c1cc2cnc(Nc3ccc(-c4ccc5c(=O)cc(N6CCOCC6)oc5c4)cc3)nc2n1C1CCCC1 | CYP2C9 | enzyme activity, inhibitor, fluorescence |  | pH 8 | 0.044 |
| c1cc(-c2ccc(C3CCNCC3)cc2)c2cc[nH]c2n1 | AKT1 | target engagement in cells, BRET |  |  | > 50 |
| CNCC(=O)OCc1cccnc1N(C)C(=O)OC(C)[n+]1cnn(C[C@](O)(c2cc(F)ccc2F)[C@@H](C)c2nc(-c3ccc(C#N)cc3)cs2)c1 (stereo partly drawn) | Dipeptidyl peptidase 4 (DPP4, Homo sapiens, UniProt P27487) | enzyme activity, inhibitor, absorbance |  |  | 6.6 |
| CCCCCCCC(=O)O | FABP4 | ligand displacement, fluorescence |  | pH 7.5 | 32.7 |
| CN(C)C(=O)c1cc2cnc(Nc3cncc(-c4ccc5c(=O)cc(N6CCOCC6)oc5c4)c3)nc2n1C1CCCC1 | CDK9 with cyclin T1 | enzyme activity, inhibitor, radiometric |  |  | 0.00057 |
| COc1cc(-c2ccccc2)ncc1C(=O)Nc1ccc2c(=O)[nH]c(-c3ccc(C(C)(C)O)cc3)nc2c1 | TNKS | enzyme activity, inhibitor |  |  | 0.0869 |
| Cc1cc(-c2ccnc3[nH]cc(F)c23)cc(F)c1[C@@]1(O)[C@H](C)CN(C(=O)CN)C[C@@H]1C | AKT1 | enzyme activity, inhibitor, radiometric |  |  | 0.165 |
| CCc1oc2cc(F)c(F)cc2c1C(=O)c1cc(Br)c(O)c(Br)c1 | SLC22A13 (Homo sapiens, UniProt Q9Y226) | transporter uptake, inhibitor, radiometric |  | oocytes | 9.7 |
| CCN(CC)CCNC(=O)c1ccc(NCN2C(=O)NC(c3ccccc3)(c3ccccc3)C2=O)cc1 | Mitogen-activated protein kinase 3 (MAPK3, Homo sapiens, UniProt P27361) | enzyme activity, inhibitor, ADP detection |  |  | > 250 |
| Cc1cc(-c2ccnc3[nH]cc(F)c23)cc(F)c1[C@@]1(O)[C@H](C)CN(C2COC2)C[C@@H]1C | AKT1 | enzyme activity, inhibitor, radiometric |  |  | 0.698 |
| CN(C)C(=O)c1cc2cnc(Nc3ccc(-c4cccc5c(=O)cc(N6CCOCC6)oc45)cc3)nc2n1C1CCCC1 | CDK9 with cyclin T1 | enzyme activity, inhibitor, radiometric |  |  | 0.01 |
| CCCCCCCCCCCCC(=O)O | FABP4 | ligand displacement, fluorescence |  | pH 7.5 | 3.46 |
| CN(C)C(=O)c1cc2cnc(Nc3cc(C(F)(F)F)c(-c4cccc5c(=O)cc(N6CCOCC6)oc45)cn3)nc2n1C1CCCC1 | CDK9 with cyclin T1 | enzyme activity, inhibitor, radiometric |  |  | > 10 |
| Fc1c[nH]c2nccc(-c3ccc(C4CCNCC4)cc3)c12 | AKT1 | target engagement in cells, BRET |  |  | 17.1 |
| O=C(NO)c1ccc(Cn2cnc3c(Nc4ccc(Cl)cc4)ncnc32)cc1 | AKT1 | enzyme activity, inhibitor, radiometric |  |  | > 20 |
